Laboratory results as given in ChEMBL document CHEMBL1138520, “Molecular and conformational determinants of pituitary adenylate cyclase-activating polypeptide (PACAP) for activation of the PAC1 receptor” (J Med Chem, 2009).
Where a SMILES comes first, the peptide text is derived from it. [ ]: non-standard residue; d: D form. Aad = N[C@@H](CCCC(=O)O)C(=O)O

Experiments:
[1] = biological target: T1, Pituitary adenylate cyclase-activating polypeptide type I receptor (Homo sapiens, UniProt P41586); assay: Agonist activity at human recombinant PAC1 receptor expressed in CHO cells assessed as PACAP38-induced calcium mobilization by FLIPR assay; assay type: functional, cell-based
In short: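 CHO cells stably expressing recombinant human PAC1, plated 24 h before assay, loaded with fluo-4 AM for 60 min at 37 °C in the dark, then rinsed into HBSS for 15 min at 37 °C. EC50 and efficacy came from nonlinear regression; 4-10 independent assays in duplicate.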
Target sequence in this assay (P41586 whole entry): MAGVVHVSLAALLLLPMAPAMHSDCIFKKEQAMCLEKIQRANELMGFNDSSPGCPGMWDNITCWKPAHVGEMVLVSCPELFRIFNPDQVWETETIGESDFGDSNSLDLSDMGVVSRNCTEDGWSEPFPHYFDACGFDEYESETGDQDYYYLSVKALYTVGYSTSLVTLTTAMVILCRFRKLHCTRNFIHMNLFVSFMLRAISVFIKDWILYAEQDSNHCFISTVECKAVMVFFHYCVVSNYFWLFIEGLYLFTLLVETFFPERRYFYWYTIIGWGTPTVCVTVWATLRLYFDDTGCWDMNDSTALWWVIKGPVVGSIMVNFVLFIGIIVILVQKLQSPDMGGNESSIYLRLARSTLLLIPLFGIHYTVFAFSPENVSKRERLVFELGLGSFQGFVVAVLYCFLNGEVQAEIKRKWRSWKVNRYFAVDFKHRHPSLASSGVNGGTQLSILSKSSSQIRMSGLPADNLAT

[2] = biological target: T1, Pituitary adenylate cyclase-activating polypeptide type I receptor; assay: Agonist activity at human recombinant PAC1 receptor expressed in CHO cells assessed as PACAP38-induced calcium mobilization by FLIPR assay relative to PACAP38; assay type: functional, cell-based
In short: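 CHO cells stably expressing recombinant human PAC1, plated 24 h before assay, loaded with fluo-4 AM for 60 min at 37 °C in the dark, then rinsed into HBSS for 15 min at 37 °C. Peptide was added 18 s into a 150 s read (ex 480/em 525 nm), at final concentrations of 1 × 10-12 to 1 × 10^-5 M. Response was normalised to 1 × 10^-5 M PACAP38 on each plate. EC50 and efficacy came from nonlinear regression; 4-10 independent assays in duplicate.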
Target sequence in this assay (P41586 21-468 limits assumed): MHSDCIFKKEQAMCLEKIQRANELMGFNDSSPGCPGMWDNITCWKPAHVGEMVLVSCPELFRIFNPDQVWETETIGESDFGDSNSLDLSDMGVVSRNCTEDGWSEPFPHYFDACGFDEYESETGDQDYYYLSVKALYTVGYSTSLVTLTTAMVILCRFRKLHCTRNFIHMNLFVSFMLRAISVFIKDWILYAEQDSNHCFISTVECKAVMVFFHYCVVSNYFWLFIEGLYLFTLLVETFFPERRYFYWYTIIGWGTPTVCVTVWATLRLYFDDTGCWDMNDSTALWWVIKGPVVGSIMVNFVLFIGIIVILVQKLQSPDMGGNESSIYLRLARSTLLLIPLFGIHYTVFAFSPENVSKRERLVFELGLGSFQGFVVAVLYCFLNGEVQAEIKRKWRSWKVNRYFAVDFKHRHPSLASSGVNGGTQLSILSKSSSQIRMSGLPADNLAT

[3] = biological target: T1, Pituitary adenylate cyclase-activating polypeptide type I receptor; assay: Displacement of [125I]Ac-PACAP27 from human recombinant PAC1 receptor expressed in CHO cells by gamma- counter; assay type: cell-based
Target sequence in this assay (P41586 whole entry): as the sequence (P41586 whole entry) above

Row | SMILES | EC50 [1] [nM] | Emax [2] [%] | IC50 [3] [nM]
1 | CC[C@H](C)[C@H](NC(=O)CNC(=O)[C@H](CC(=O)O)NC(=O)[C@H](CO)NC(=O)[C@H](N)Cc1cnc[nH]1)C(=O)N[C@@H](Cc1ccccc1)C(=O)N[C@H](C(=O)N[C@@H](CC(=O)O)C(=O)N[C@@H](CO)C(=O)N[C@@H](Cc1ccc(O)cc1)C(=O)N[C@@H](CO)C(=O)N[C@@H](CCCNC(=N)N)C(=O)N[C@@H](Cc1ccc(O)cc1)C(=O)N[C@@H](CCCNC(=N)N)C(=O)N[C@@H](CCCCN)C(=O)N[C@@H](CCC(N)=O)C(=O)N[C@@H](CCSC)C(=O)N[C@@H](C)C(=O)N[C@H](C(=O)N[C@@H](CCCCN)C(=O)N[C@@H](CCCCN)C(=O)N[C@@H](Cc1ccc(O)cc1)C(=O)N[C@@H](CC(C)C)C(=O)N[C@@H](C)C(=O)N[C@@H](C)C(=O)N[C@H](C(=O)N[C@@H](CC(C)C)C(=O)NCC(=O)N[C@@H](CCCCN)C(=O)N[C@@H](CCCNC(=N)N)C(=O)N[C@@H](Cc1ccc(O)cc1)C(=O)N[C@@H](CCCCN)C(=O)N[C@@H](CCC(N)=O)C(=O)N[C@@H](CCCNC(=N)N)C(=O)N[C@H](C(=O)N[C@@H](CCCCN)C(=O)N[C@@H](CC(N)=O)C(=O)N[C@@H](CCCCN)C(N)=O)C(C)C)C(C)C)C(C)C)[C@@H](C)O | 2.9 | 107 | –
2 | CC[C@H](C)[C@H](NC(=O)CNC(=O)[C@H](CC(=O)O)NC(=O)[C@H](CO)NC(=O)[C@@H](N)Cc1cnc[nH]1)C(=O)N1c2ccccc2CC1C(=O)N[C@H](C(=O)N[C@@H](CC(=O)O)C(=O)N[C@@H](CO)C(=O)N[C@@H](Cc1ccc(O)cc1)C(=O)N[C@@H](CO)C(=O)N[C@@H](CCCNC(=N)N)C(=O)N[C@@H](Cc1ccc(O)cc1)C(=O)N[C@@H](CCCNC(=N)N)C(=O)N[C@@H](CCCCN)C(=O)N[C@@H](CCC(N)=O)C(=O)N[C@@H](CCSC)C(=O)N[C@@H](C)C(=O)N[C@H](C(=O)N[C@@H](CCCCN)C(=O)N[C@@H](CCCCN)C(=O)N[C@@H](Cc1ccc(O)cc1)C(=O)N[C@@H](CC(C)C)C(=O)N[C@@H](C)C(=O)N[C@@H](C)C(=O)N[C@H](C(=O)N[C@@H](CC(C)C)C(N)=O)C(C)C)C(C)C)[C@@H](C)O (some centres undefined) | 35 | 72 | 1940
3 | CC[C@H](C)[C@H](NC(=O)CNC(=O)[C@@H](CC(=O)O)NC(=O)[C@H](CO)NC(=O)[C@@H](N)Cc1cnc[nH]1)C(=O)N[C@@H](Cc1ccccc1)C(=O)N[C@H](C(=O)N[C@@H](CC(=O)O)C(=O)N[C@@H](CO)C(=O)N[C@@H](Cc1ccc(O)cc1)C(=O)N[C@@H](CO)C(=O)N[C@@H](CCCNC(=N)N)C(=O)N[C@@H](Cc1ccc(O)cc1)C(=O)N[C@@H](CCCNC(=N)N)C(=O)N[C@@H](CCCCN)C(=O)N[C@@H](CCC(N)=O)C(=O)N[C@@H](CCSC)C(=O)N[C@@H](C)C(=O)N[C@H](C(=O)N[C@@H](CCCCN)C(=O)N[C@@H](CCCCN)C(=O)N[C@@H](Cc1ccc(O)cc1)C(=O)N[C@@H](CC(C)C)C(=O)N[C@@H](C)C(=O)N[C@@H](C)C(=O)N[C@H](C(=O)N[C@@H](CC(C)C)C(=O)NCC(=O)N[C@@H](CCCCN)C(=O)N[C@@H](CCCNC(=N)N)C(=O)N[C@@H](Cc1ccc(O)cc1)C(=O)N[C@@H](CCCCN)C(=O)N[C@@H](CCC(N)=O)C(=O)N[C@@H](CCCNC(=N)N)C(=O)N[C@H](C(=O)N[C@@H](CCCCN)C(=O)N[C@@H](CC(N)=O)C(=O)N[C@@H](CCCCN)C(N)=O)C(C)C)C(C)C)C(C)C)[C@@H](C)O | 7.6 | 98.6 | 7.2
4 | CC[C@H](C)[C@H](NC(=O)CNC(=O)[C@H](CC(=O)O)NC(=O)[C@@H]1C[C@@H](O)CN1C(=O)[C@@H](N)Cc1cnc[nH]1)C(=O)N[C@@H](Cc1ccccc1)C(=O)N[C@H](C(=O)N[C@@H](CC(=O)O)C(=O)N[C@@H](CO)C(=O)N[C@@H](Cc1ccc(O)cc1)C(=O)N[C@@H](CO)C(=O)N[C@@H](CCCNC(=N)N)C(=O)N[C@@H](Cc1ccc(O)cc1)C(=O)N[C@@H](CCCNC(=N)N)C(=O)N[C@@H](CCCCN)C(=O)N[C@@H](CCC(N)=O)C(=O)N[C@@H](CCSC)C(=O)N[C@@H](C)C(=O)N[C@H](C(=O)N[C@@H](CCCCN)C(=O)N[C@@H](CCCCN)C(=O)N[C@@H](Cc1ccc(O)cc1)C(=O)N[C@@H](CC(C)C)C(=O)N[C@@H](C)C(=O)N[C@@H](C)C(=O)N[C@H](C(=O)N[C@@H](CC(C)C)C(N)=O)C(C)C)C(C)C)[C@@H](C)O | 2.3 | 89.2 | 8.5
5 | CC[C@H](C)[C@H](NC(=O)CNC(=O)[C@H](CCCC(=O)O)NC(=O)[C@H](CO)NC(=O)[C@@H](N)Cc1cnc[nH]1)C(=O)N[C@@H](Cc1ccccc1)C(=O)N[C@H](C(=O)N[C@@H](CC(=O)O)C(=O)N[C@@H](CO)C(=O)N[C@@H](Cc1ccc(O)cc1)C(=O)N[C@@H](CO)C(=O)N[C@@H](CCCNC(=N)N)C(=O)N[C@@H](Cc1ccc(O)cc1)C(=O)N[C@@H](CCCNC(=N)N)C(=O)N[C@@H](CCCCN)C(=O)N[C@@H](CCC(N)=O)C(=O)N[C@@H](CCSC)C(=O)N[C@@H](C)C(=O)N[C@H](C(=O)N[C@@H](CCCCN)C(=O)N[C@@H](CCCCN)C(=O)N[C@@H](Cc1ccc(O)cc1)C(=O)N[C@@H](CC(C)C)C(=O)N[C@@H](C)C(=O)N[C@@H](C)C(=O)N[C@H](C(=O)N[C@@H](CC(C)C)C(=O)NCC(=O)N[C@@H](CCCCN)C(=O)N[C@@H](CCCNC(=N)N)C(=O)N[C@@H](Cc1ccc(O)cc1)C(=O)N[C@@H](CCCCN)C(=O)N[C@@H](CCC(N)=O)C(=O)N[C@@H](CCCNC(=N)N)C(=O)N[C@H](C(=O)N[C@@H](CCCCN)C(=O)N[C@@H](CC(N)=O)C(=O)N[C@@H](CCCCN)C(N)=O)C(C)C)C(C)C)C(C)C)[C@@H](C)O (H-HS[Aad]GIFTDSYSRYRKQMAVKKYLAAVLGKRYKQRVKNK-NH2) | 37.6 | 18.2 | 12.5

More lines, now with the values ahead:

Row | EC50 [1] [nM] | Emax [2] [%] | IC50 [3] [nM] | SMILES
6 | 10.1 | 104 | 9.5 | CC[C@H](C)[C@H](NC(=O)CNC(=O)[C@H](CC(=O)O)NC(=O)C(C)(C)NC(=O)[C@@H](N)Cc1cnc[nH]1)C(=O)N[C@@H](Cc1ccccc1)C(=O)N[C@H](C(=O)N[C@@H](CC(=O)O)C(=O)N[C@@H](CO)C(=O)N[C@@H](Cc1ccc(O)cc1)C(=O)N[C@@H](CO)C(=O)N[C@@H](CCCNC(=N)N)C(=O)N[C@@H](Cc1ccc(O)cc1)C(=O)N[C@@H](CCCNC(=N)N)C(=O)N[C@@H](CCCCN)C(=O)N[C@@H](CCC(N)=O)C(=O)N[C@@H](CCSC)C(=O)N[C@@H](C)C(=O)N[C@H](C(=O)N[C@@H](CCCCN)C(=O)N[C@@H](CCCCN)C(=O)N[C@@H](Cc1ccc(O)cc1)C(=O)N[C@@H](CC(C)C)C(=O)N[C@@H](C)C(=O)N[C@@H](C)C(=O)N[C@H](C(=O)N[C@@H](CC(C)C)C(N)=O)C(C)C)C(C)C)[C@@H](C)O
7 | 48.8 | 93 | – | CC[C@H](C)[C@H](NC(=O)CNC(=O)[C@H](CC(=O)O)NC(=O)[C@H](CO)N(C)C(=O)[C@@H](N)Cc1cnc[nH]1)C(=O)N[C@@H](Cc1ccccc1)C(=O)N[C@H](C(=O)N[C@@H](CC(=O)O)C(=O)N[C@@H](CO)C(=O)N[C@@H](Cc1ccc(O)cc1)C(=O)N[C@@H](CO)C(=O)N[C@@H](CCCNC(=N)N)C(=O)N[C@@H](Cc1ccc(O)cc1)C(=O)N[C@@H](CCCNC(=N)N)C(=O)N[C@@H](CCCCN)C(=O)N[C@@H](CCC(N)=O)C(=O)N[C@@H](CCSC)C(=O)N[C@@H](C)C(=O)N[C@H](C(=O)N[C@@H](CCCCN)C(=O)N[C@@H](CCCCN)C(=O)N[C@@H](Cc1ccc(O)cc1)C(=O)N[C@@H](CC(C)C)C(=O)N[C@@H](C)C(=O)N[C@@H](C)C(=O)N[C@H](C(=O)N[C@@H](CC(C)C)C(N)=O)C(C)C)C(C)C)[C@@H](C)O
